We go through eight molecules from ChEMBL document CHEMBL5030521, “Design, Synthesis, and Characterization of Novel sn-1 Heterocyclic DAG-Lactones as PKC Activators” (J Med Chem, 2021).

Active and inactive are the calls of the source.

The target in assay [1] is T1, Protein kinase C alpha type (Homo sapiens, UniProt P17252). Nature of the assay: Displacement of [3H]-PDBu from recombinant human PKCalpha at 30 uM by scintillation counter method relative to control. The method in brief: (§1)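 Competition of 2 nM [3H]PDBu by test ligand at a single fixed concentration (value in line); 50 mM Tris-HCl pH 7.4, 100 μg/mL porcine brain phosphatidylserine, 5 mg/mL bovine IgG, 0.003% Tx-100, 20 ng/tube enzyme; 0.1 mM Ca2+ for PKCα, 1 mM EGTA for PKCε. 5 min at 37 °C, PEG precipitation, bound and free counted separately; nonspecific with 10 μM cold PDBu; triplicates.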
A general note: In a radioligand displacement assay an active substance lowers the binding of a labelled ligand.

Assay [2] addresses T2, Protein kinase C epsilon type (Homo sapiens) (UniProt Q02156).
T2 sequence (whole entry): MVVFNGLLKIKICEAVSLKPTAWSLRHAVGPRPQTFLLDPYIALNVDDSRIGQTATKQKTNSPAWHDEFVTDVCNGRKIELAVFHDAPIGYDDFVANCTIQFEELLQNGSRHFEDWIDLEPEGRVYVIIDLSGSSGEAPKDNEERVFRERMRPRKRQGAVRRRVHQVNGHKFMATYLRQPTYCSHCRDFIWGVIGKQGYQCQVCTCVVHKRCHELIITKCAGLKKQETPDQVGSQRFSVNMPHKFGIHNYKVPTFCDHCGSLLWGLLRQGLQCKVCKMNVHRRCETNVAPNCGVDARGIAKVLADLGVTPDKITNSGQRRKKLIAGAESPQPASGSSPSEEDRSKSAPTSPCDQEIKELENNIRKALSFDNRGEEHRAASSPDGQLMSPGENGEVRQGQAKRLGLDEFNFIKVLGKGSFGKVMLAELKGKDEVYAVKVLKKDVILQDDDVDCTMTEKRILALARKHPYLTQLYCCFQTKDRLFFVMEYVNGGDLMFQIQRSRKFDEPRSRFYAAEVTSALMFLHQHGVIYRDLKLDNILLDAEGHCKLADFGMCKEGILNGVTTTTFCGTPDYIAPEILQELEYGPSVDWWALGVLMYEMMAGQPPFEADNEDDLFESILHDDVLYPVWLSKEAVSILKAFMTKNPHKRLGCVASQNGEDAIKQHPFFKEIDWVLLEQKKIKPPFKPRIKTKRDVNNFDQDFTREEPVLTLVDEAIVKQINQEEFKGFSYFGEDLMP
Nature of the assay: Displacement of [3H]-PDBu from recombinant human PKCepsilon at 30 uM by scintillation counter method relative to control. The method in brief:
as §1

In assay [3] the target is T1, Protein kinase C alpha type. Nature of the assay: Displacement of [3H]-PDBu from recombinant human PKCalpha by scintillation counter method. The essentials: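 [3H]PDBu (2 nM) competition with increasing ligand in 50 mM Tris-HCl pH 7.4, 100 μg/mL porcine brain phosphatidylserine, 0.1 mM Ca2+ (PKCα), 5 mg/mL bovine IgG, 0.003% Triton X-100, 20 ng enzyme/tube; nonspecific with 10 μM PDBu. 37 °C 5 min, PEG precipitation, bound and free counted by scintillation. Triplicates; Ki from ID50; three experiments, mean ± SEM.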

The target in assay [4] is T3, Protein kinase C epsilon type (Homo sapiens, UniProt Q02156).
T3 sequence (Q02156 whole entry): T2 sequence (whole entry)
The experiment in a line: Displacement of [3H]-PDBu from recombinant human PKCepsilon by scintillation counter method. The method in brief: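 PKCε with 2 nM [3H]PDBu plus increasing competitor concentrations, in 50 mM Tris-HCl pH 7.4, 100 μg/mL phosphatidylserine, 1 mM EGTA, 5 mg/mL bovine IgG, 0.003% Tx-100, 20 ng/tube enzyme; 37 °C 5 min, then PEG precipitation and counting of pellet and supernatant. Nonspecific binding from 10 μM unlabeled PDBu. Ki derived from competition-curve ID50; mean ± SEM of three experiments, triplicate points.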

Assay [5] deals with A549. Nature of the assay: Induction of ruffle formation in human A549 cells transfected with PKCepsilon siRNA at 1 microM incubated for 30 mins using phalloidin-rhodamine staining based microscopic analysis. It is filed as functional, cell-based. The method in brief:
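A549 cells transfected with PKCε siRNA duplexes (two sequences) or nontarget control; 48 h later treated 1 μM for 30 min, formaldehyde-fixed, phalloidin-rhodamine stained; ruffle area/cell by intensity thresholding. Knockdown checked by Q-PCR mRNA and Western blot.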

Assay [6] has as its target T2, Protein kinase C epsilon type (Homo sapiens). Nature of the assay: Activation of GFP-fused PKCepsilon in HeLa cells assessed as translocation of PKCepsilon from cytosol to membrane measured after 30 mins by DAPI staining based fluorescence microscopy. The class given is subcellular. The method in brief:
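HeLa cells transfected with pEGFP-N1-PKCε, plated on coverslips, serum-starved 24 h after 24 h, then treated 30 min; methanol-fixed, DAPI counterstained, imaged by fluorescence microscopy. Membrane/cytosol ratio from line intensity profiles across ~10–15 cells/group, operator blinded; mean ± SD; PMA 100 nM as control.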

Assay [7] shares this target. Nature of the assay: Displacement of [3H]-PDBu from recombinant human PKCepsilon at 10 uM by scintillation counter method relative to control. The essentials:
as §1

Assay [8] deals with T1, Protein kinase C alpha type. The experiment in a line: Activation of GFP-fused PKCalpha in HeLa cells assessed as […] from cytosol to membrane measured after 30 mins by DAPI staining based fluorescence microscopy. The conditions noted are these: filed as activator. The class given is subcellular. The essentials:
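HeLa cells (5 × 10^4) transfected with pEGFP-N1-PKCα or -PKCε, plated on coverslips; after 24 h serum-starved 24 h, then treated 30 min. Methanol-fixed, DAPI-counterstained, imaged by fluorescence microscopy. Line scans across cytoplasm (~10–15 cells/group) give membrane/cytosol fluorescence ratio; operator blinded; mean ± SD.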

The test system of assay [9] is A549. Nature of the assay: Induction of ruffle formation in human A549 cells at 1 microM incubated for 30 mins using phalloidin-rhodamine staining based microscopic analysis. It is filed as functional, cell-based. The method in brief: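 Serum-starved (24 h) A549 cells at low confluence on coverslips treated 30 min at 1 μM; fixed in 4% formaldehyde, F-actin stained with phalloidin-rhodamine, DAPI nuclei. Five random fields scored; ruffle area per cell by intensity thresholding.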

As to `CC(C)=C1CC(CO)(COc2cc(C)on2)OC1=O` (centres undefined), the inhibition – broadly, the relative decrease from the control value, in per cent – in assay [1] stood at 31.3%.

For the molecule `CC(C)CC(C/C=C1\CC(CO)(Cn2nnc(-c3ccccc3)n2)OC1=O)CC(C)C` (centres undefined), the inhibition in [1] turned out to be 37.5%; in [2], 69.2%.

In the case of `Cc1cc(OCC2(CO)C/C(=C\CC(CC(C)C)CC(C)C)C(=O)O2)no1` (centres undefined), the Ki (usually a dissociation constant, usually derived from enzyme kinetics or from competition with a known ligand) in assay [3] came out at 79.3 nM; in assay [4], 33.6 nM. The result in assay [5] was inactive.

For `Cc1ccc(-c2cn(CC3(CO)C/C(=C\CC(CC(C)C)CC(C)C)C(=O)O3)nn2)cc1` (centres undefined), the outcome in [6] was inactive. Further, the inhibition in assay [7] turned out to be 17%.

For the molecule `CCCCCCCCCCCCCC(=O)O[C@@H]1[C@@H](C)[C@@]2(O)[C@@H](C=C(CO)C[C@]3(O)C(=O)C(C)=C[C@@H]23)[C@@H]2C(C)(C)[C@]12OC(C)=O`, the result in [6] was inactive. Moreover, the outcome in [8] was Active.

Regarding `CC(C)=C1CC(CO)(Cn2nnc(-c3ccccc3)n2)OC1=O` (centres undefined), the inhibition in assay [1] was determined as 23.5%. Besides, the result in [6] was inactive.

As for `CC(C)CC(C/C=C1\CC(CO)(COC(=O)C(C)(C)C)OC1=O)CC(C)C` (centres undefined), the inhibitory constant (Ki) was 23.6 nM in assay [3] and 1.89 nM in [4]. Also, the fold change (FC) in assay [6] (filed as activator) is 43. Moreover, in [9], the outcome was Active. Further, the result in [5] was inactive.

Turning to `CC(C)=C1CC(CO)(Cn2cc(-c3ccc(C)cc3)nn2)OC1=O` (centres undefined), the inhibition in [1] was 11.7%. Moreover, the result in [6] was inactive.
